Our source for the deltaA values is ChEMBL document CHEMBL1177744, “An efficient and economical MTT assay for determining the antioxidant activity of plant natural product extracts and pure compounds” (J Nat Prod, 2010).

This assay in a line: Antioxidant activity assessed as formazan formation induced absorbance changes at 25 ppm at 570 nm at 37 degC for 6 hrs by MTT assay. The assay is classed as functional. A digest of the protocol:
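Cell-free redox assay: MTT in water (190 µL) vortexed 1 min with sample (10 µL) in DMSO in a capped 2 mL glass vial. DMSO (200 µL) then added to give 50:50 water-DMSO, and the mixture vortexed again. Incubated 6 h at 37 °C, then 200 µL read at 570 nm for formazan. Triplicates, experiment repeated 10 times, mean absorbance reported.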
(Tetrazolium assays rely on reduction of a dye to a coloured formazan, in cell work by metabolically active cells.)

Molecules are shown by their SMILES. Where “and” joins values, the source holds several entries; their conditions need not be identical. Identical values can stand only once.

In the case of `Cc1cccc(O)c1O`, the deltaA worked out at 0.86.

With `C[C@H]1O[C@@H](Oc2cc3c(O)cc(O)cc3[o+]c2-c2ccc(O)c(O)c2)[C@@H](O[C@@H]2O[C@H](CO)[C@@H](O)[C@H](O)[C@H]2O)[C@@H](O)[C@@H]1O`, the deltaA came out at 0.17.

For the molecule `Oc1cc(O)c2c(c1)O[C@H](c1ccc(O)c(O)c1)[C@H](O)C2`, the deltaA came to 0.17.

`CCCC/C=C\CCCCCCCCC(=O)O`: the deltaA is 0.19.

As to `O=c1cc(-c2ccc(O)cc2)oc2cc(O)cc(O)c12`, the deltaA was 0.14.

`CCCCCCCC/C=C\CCCCCCCCCCCC(=O)O`: the deltaA stood at 0.68.

For `CC/C=C\C/C=C\C/C=C\CCCCCCCC(=O)OC`, the deltaA is 0.25.

For the molecule `COc1cc(C(=O)O)ccc1O`, the deltaA was determined as 0.19.

On to `Oc1cc(O)c2c(c1)O[C@@H](c1ccc(O)c(O)c1)[C@H](O)C2`, for which the deltaA turned out to be 0.53.

On to `COc1ccc(-c2cc(=O)c3ccccc3o2)cc1`, for which the deltaA amounted to 0.24.

For `O=C(O[C@@H]1Cc2c(O)cc(O)cc2O[C@@H]1c1ccc(O)c(O)c1)c1cc(O)c(O)c(O)c1`, the deltaA stood at 1.18.

Regarding `COC(=O)/C=C/C(C)=C\C=C\C(C)=C\C=C\C=C(C)\C=C\C=C(C)\C=C\C(=O)O`, the deltaA was 0.61.

Regarding `CCCCCCCCCCCC(=O)O`, the deltaA came to 0.19.

With `CCCCCCCC(=O)O`, the deltaA was 0.17.

As to `O=C(O)/C=C/c1ccc(O)c(O)c1`, the deltaA was 0.69.

`O=c1c(-c2ccc(O)cc2)coc2cc(O)ccc12`: the deltaA was determined as 0.48.

Turning to `CC(C)(C)c1cc(O)ccc1O`, the deltaA worked out at 0.51.

With `COc1ccc(-c2cc(=O)c3ccc(O)cc3o2)cc1`, the deltaA was 0.23.

Regarding `CCCCCCCCCCCCCCCCCCCCC(=O)O`, the deltaA was determined as 0.22.

As for `C[C@@H]1O[C@@H](Oc2c(-c3ccc(O)c(O)c3)oc3cc(O)cc(O)c3c2=O)[C@H](O)[C@H](O)[C@H]1O`, the deltaA is 0.3.

As for `C[C@H]1O[C@@H](OC[C@@H]2O[C@H](Oc3cc4c(O)cc(O)cc4[o+]c3-c3ccc(O)c(O)c3)[C@@H](O[C@@H]3O[C@H](CO)[C@@H](O)[C@H](O)[C@H]3O)[C@H](O)[C@H]2O)[C@@H](O)[C@@H](O)[C@@H]1O`, the deltaA was found to be 0.28.

As to `CCCCCCCCCCCCC(=O)O`, the deltaA was 0.47.

In the case of `O=c1c(O)c(-c2ccc(O)c(O)c2)oc2cc(O)cc(O)c12`, the deltaA was 0.75 and 0.3.

Consider `O=C1O[C@H]([C@@H](O)CO)C(O)=C1O`, for which the deltaA came to 0.5.

With `COc1cc(/C=C/C(=O)CC(=O)/C=C/c2ccc(O)c(OC)c2)ccc1O`, the deltaA turned out to be 0.85.

For the molecule `O=C(O)/C=C/c1ccc2c(c1)OCO2`, the deltaA worked out at 0.19.

Turning to `CCCCCCCCCCCCCCCCCCCCCCCC(=O)O`, the deltaA stood at 0.16.

With `CCCCCCCC/C=C\CCCCCCCCCCCCCC(=O)O`, the deltaA was determined as 0.89.

`CC(C)CCC[C@@H](C)[C@H]1CC[C@H]2[C@@H]3CC=C4C[C@@H](O)CC[C@]4(C)[C@H]3CC[C@]12C`: the deltaA was found to be 0.22.

For the molecule `COc1cc(/C=C/C(=O)O)ccc1O`, the deltaA was found to be 0.29.

As to `O=c1cc(-c2ccccc2)oc2c(O)c(O)ccc12`, the deltaA came to 0.49.

Regarding `CCCCCCCCCCCCCCCCCCCCCCC(=O)O`, the deltaA was found to be 0.27.

For `O=c1cc(-c2ccc(O)c(O)c2)oc2cc(O)cc(O)c12`, the deltaA turned out to be 0.66.

Consider `O=C(O)C1=C/C(=C\C=[N+]2/c3cc(O)c(O[C@@H]4O[C@H](CO)[C@@H](O)[C@H](O)[C@H]4O)cc3C[C@H]2C(=O)[O-])C[C@@H](C(=O)O)N1`, for which the deltaA was 0.6.

On to `CCCCCC/C=C\CCCC(=O)O`, for which the deltaA was 0.17.

Consider `CCCCC/C=C\C/C=C\CCCCCCCC(=O)O`, for which the deltaA worked out at 0.68.

Regarding `COc1cc(/C=C/C(O)=C/C(=O)/C=C/c2ccc(O)cc2)ccc1O`, the deltaA turned out to be 0.61.

For the molecule `COc1ccccc1-c1cc(=O)c2c(OC)cccc2o1`, the deltaA was found to be 0.27.

Take `O=C(/C=C/c1ccc(O)c(O)c1)O[C@@H]1C[C@](O)(C(=O)O)C[C@@H](O)[C@H]1O`: the deltaA turned out to be 0.72.

For `CCCCCCCCCCCCCCCCC(=O)O`, the deltaA amounted to 0.91.

With `Oc1cc(O)c2c(c1)O[C@H](c1ccc(O)c(O)c1)[C@@H](O)C2`, the deltaA worked out at 0.88.

Take `Cc1c(C)c2c(c(C)c1O)CC[C@@](C)(CCC[C@H](C)CCC[C@H](C)CCCC(C)C)O2`: the deltaA stood at 0.56.

In the case of `O=c1cc(-c2ccccc2)oc2cc(O)cc(O)c12`, the deltaA came to 0.3.

Turning to `CCCCCCCCCCCCCCCCCCCC(=O)O`, the deltaA worked out at 0.25.

As for `O=C(O[C@@H]1Cc2c(O)cc(O)cc2O[C@H]1c1cc(O)c(O)c(O)c1)c1cc(O)c(O)c(O)c1`, the deltaA turned out to be 0.92.

Take `CC1=C(/C=C/C(C)=C/C=C/C(C)=C/C=C/C=C(C)/C=C/C=C(C)/C=C/C2=C(C)CCCC2(C)C)C(C)(C)CCC1`: the deltaA came out at 0.32.

On to `CCCCCCCCCCC(=O)O`, for which the deltaA came out at 0.19.

As for `CCCCCCCCCCCCCCCCCC(=O)O`, the deltaA amounted to 0.47.

Take `CC12CCC(CC1=O)C2(C)C` (centres undefined): the deltaA stood at 0.24.

Take `COc1ccc(-c2coc3cc(O)cc(O)c3c2=O)cc1`: the deltaA was found to be 0.37.

In the case of `Oc1cc(O)c2c(c1)OC(c1ccc(O)c(O)c1)C(O)C2` (racemic), the deltaA is 1.18.

`CC(C)=CCC/C(C)=C/C=C/C(C)=C/C=C/C(C)=C/C=C/C=C(C)/C=C/C=C(C)/C=C/C=C(\C)CCC=C(C)C`: the deltaA was determined as 0.59.

On to `COc1cc(O)c2c(=O)c(OC)c(-c3ccc(OC)c(OC)c3)oc2c1`, for which the deltaA is 0.23.

On to `CCCCCCCCCCCCCCCCCCC(=O)O`, for which the deltaA turned out to be 0.53.

Regarding `COc1ccc(-c2cc(=O)c3c(O)cc(O)cc3o2)cc1`, the deltaA was determined as 0.26.

For `O=c1c(-c2ccc(O)cc2)coc2cc(O)cc(O)c12`, the deltaA worked out at 0.29.

Consider `Oc1cccc(O)c1O`, for which the deltaA came to 0.86.

For `COc1ccc(-c2cc(=O)c3ccc(OC)cc3o2)cc1`, the deltaA was found to be 0.17.

As to `O=C(O)CCc1ccc(O)cc1`, the deltaA was 0.17.

As to `O=C(O)/C=C/c1ccc(O)cc1`, the deltaA came to 0.15.

With `CCCCCCCCCCCCCCCCCCCCCC(=O)O`, the deltaA was determined as 0.25.

As to `Cc1cc(C(C)(C)C)c(O)c(C(C)(C)C)c1`, the deltaA was found to be 0.51.

Take `CCCCCCCCCC(=O)O`: the deltaA was 0.51.

With `CCCCCCCCC(=O)O`, the deltaA is 0.16.

Regarding `C[C@H]1[C@H](C)CC[C@]2(C(=O)O)CC[C@]3(C)C(=CC[C@@H]4[C@@]5(C)CC[C@H](O)C(C)(C)[C@@H]5CC[C@]43C)[C@H]12`, the deltaA came to 0.43.

Consider `O=C(/C=C/c1ccc(O)cc1)CC(=O)/C=C/c1ccc(O)cc1`, for which the deltaA was determined as 0.37.

On to `Oc1cc(O)c2c(c1)O[C@@H](c1cc(O)c(O)c(O)c1)[C@H](O)C2`, for which the deltaA turned out to be 0.99.

In the case of `CC(C)CCC[C@@H](C)[C@H]1CC[C@H]2[C@@H]3CC=C4C[C@@H](O[C@@H]5O[C@H](CO)[C@@H](O)[C@H](O)[C@H]5O)CC[C@]4(C)[C@H]3CC[C@]12C`, the deltaA is 0.3.

For `O=C(O)CC(=O)OC[C@@H]1O[C@H](Oc2cc3c(O)cc(O)cc3[o+]c2-c2ccc(O)c(O)c2)[C@@H](O)[C@H](O)[C@H]1O`, the deltaA was 0.2.

For the molecule `O=c1c(-c2ccc(O)cc2)coc2cc(O[C@@H]3O[C@H](CO)[C@@H](O)[C@H](O)[C@H]3O)cc(O)c12`, the deltaA was 0.33.

For the molecule `COc1ccc2ccc(=O)oc2c1`, the deltaA was 0.18.

Take `CCCCCCCCCCCCCC(=O)O`: the deltaA came to 0.58.

Take `COc1ccc(-c2coc3cc(O)ccc3c2=O)cc1`: the deltaA was determined as 0.2.

`O=C(O)c1ccc(O)cc1`: the deltaA was found to be 0.13.
